According to ChEMBL document CHEMBL4000144, “Novel amide and sulphonamide derivatives of 6-(piperazin-1-yl)phenanthridine as potent Mycobacterium tuberculosis H37Rv inhibitors” (Eur J Med Chem, 2015):
In brackets after ≈: the same amount, converted by molar mass.

Experiments:
[1] = tested on: Mycobacterium tuberculosis; assay: Antimycobacterial activity against Mycobacterium tuberculosis H37Rv ATCC 27294 after 5 days by microplate alamar blue assay; format: functional; conditions: H37Rv ATCC 27294, 120 h
Summary of the method: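 MTB H37Rv (ATCC 27294) in 7H9GC broth, 2-fold serial dilutions from 50 to 0.78 µg/mL. Controls were medium only, inoculum only, and inoculum with 3-5% DMSO. Incubated at 37°C for 5 days. Then 1:1 10× Alamar Blue/10% Tween 80 was added and plates read after a further 24 h at 37°C. Blue scored as no growth, pink as growth.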

[2] = Cytotoxicity against mouse RAW264.7 cells assessed as inhibition of cell viability at 50 ug/ml after 72 hrs by Cell Titer 96 non-radioactive cell proliferation assay; format: cell-based
Summary of the method: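 Mouse macrophage RAW264.7 cells exposed to compound at 50 µg/mL for 72 h. Viability was then measured by the MTT-type Cell Titer 96 non-radioactive proliferation assay.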

[3] = tested on: RAW264.7; assay: Cytotoxicity against mouse RAW264.7 cells assessed as inhibition of cell viability after 72 hrs by Cell Titer 96 non-radioactive cell proliferation assay; format: cell-based; conditions: RAW264.7, 72 h
Summary of the method: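 MTT-type Cell Titer 96 non-radioactive proliferation assay on mouse macrophage RAW264.7 cells. Viability was read after 72 h of exposure. IC50 values are given as approximate.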

[4] = Selectivity index, ratio of IC50 for mouse RAW264.7 cells to MIC for Mycobacterium tuberculosis H37Rv ATCC 27294; format: toxicity; conditions: read-out: Selectivity Index

SMILES | MIC99 [1] | inhibition at 72 h, 50 ug/ml [2] | IC50 [3] | selectivity ratio [4]
Cc1cc(S(=O)(=O)N2CCN(c3nc4ccccc4c4ccccc34)CC2)c(C)cc1Cl | 6.25 µg/mL (≈ 13.4 µM) | 34.6% | 72.2 µg/mL (≈ 155 µM) | 11.5
COc1ccc(S(=O)(=O)N2CCN(c3nc4ccccc4c4ccccc34)CC2)cc1 | 6.25 µg/mL (≈ 14.4 µM) | 26.5% | 94.3 µg/mL (≈ 217 µM) | 15.1
O=C(c1ccc([N+](=O)[O-])cc1)N1CCN(c2nc3ccccc3c3ccccc23)CC1 | 50 µg/mL (≈ 121 µM) |  |  | 
O=C(Cc1cccc2ccccc12)N1CCN(c2nc3ccccc3c3ccccc23)CC1 | > 50 µg/mL |  |  | 
O=S(=O)(c1ccc(Br)s1)N1CCN(c2nc3ccccc3c3ccccc23)CC1 | 3.13 µg/mL (≈ 6.41 µM) | 42.2% | 59.3 µg/mL (≈ 121 µM) | 
O=C(CCc1c[nH]c2ccccc12)N1CCN(c2nc3ccccc3c3ccccc23)CC1 | 6.25 µg/mL (≈ 14.4 µM) | 34.6% | 72.2 µg/mL (≈ 166 µM) | 11.5
O=C(c1cccnc1)N1CCN(c2nc3ccccc3c3ccccc23)CC1 | 6.25 µg/mL (≈ 17 µM) | 19.2% | 130 µg/mL (≈ 354 µM) | 20.9
O=C(c1cc([N+](=O)[O-])cc([N+](=O)[O-])c1)N1CCN(c2nc3ccccc3c3ccccc23)CC1 | 25 µg/mL (≈ 54.7 µM) |  |  | 
O=C(c1ccco1)N1CCN(c2nc3ccccc3c3ccccc23)CC1 | 25 µg/mL (≈ 69.9 µM) |  |  | 
O=S(=O)(c1ccc(Br)cc1)N1CCN(c2nc3ccccc3c3ccccc23)CC1 | 3.13 µg/mL (≈ 6.49 µM) | 28.2% | 88.8 µg/mL (≈ 184 µM) | 28.4
O=C(c1ccccc1)N1CCN(c2nc3ccccc3c3ccccc23)CC1 | 3.13 µg/mL (≈ 8.52 µM) | 22.2% | 113 µg/mL (≈ 307 µM) | 36.1
O=[N+]([O-])c1ccc(S(=O)(=O)N2CCN(c3nc4ccccc4c4ccccc34)CC2)cc1 | 50 µg/mL (≈ 111 µM) |  |  | 
CS(=O)(=O)N1CCN(c2nc3ccccc3c3ccccc23)CC1 | 25 µg/mL (≈ 73.2 µM) |  |  | 
O=C(O)c1cccc(C(=O)N2CCN(c3nc4ccccc4c4ccccc34)CC2)n1 | 3.13 µg/mL (≈ 7.59 µM) | 26.5% | 94.3 µg/mL (≈ 229 µM) | 30.2
O=C(/C=C/c1ccccc1)N1CCN(c2nc3ccccc3c3ccccc23)CC1 | 12.5 µg/mL (≈ 31.8 µM) | 22.1% | 113 µg/mL (≈ 287 µM) | 9.04
O=S(=O)(c1ccccc1)N1CCN(c2nc3ccccc3c3ccccc23)CC1 | 6.25 µg/mL (≈ 15.5 µM) | 30.7% | 81.4 µg/mL (≈ 202 µM) | 13
O=S(=O)(c1ccc(F)cc1)N1CCN(c2nc3ccccc3c3ccccc23)CC1 | 6.25 µg/mL (≈ 14.8 µM) | 32.8% | 76.3 µg/mL (≈ 181 µM) | 12.2
O=S(=O)(c1ccc(C(F)(F)F)cc1)N1CCN(c2nc3ccccc3c3ccccc23)CC1 | 25 µg/mL (≈ 53 µM) |  |  | 

SMILES | MIC99 [1] | inhibition at 72 h, 50 ug/ml [2] | IC50 [3] | selectivity ratio [4]
Nc1ccc(C(=O)N2CCN(c3nc4ccccc4c4ccccc34)CC2)cc1 | 50 µg/mL (≈ 131 µM) |  |  | 
CC(C)(C)c1ccc(S(=O)(=O)N2CCN(c3nc4ccccc4c4ccccc34)CC2)cc1 | 1.56 µg/mL (≈ 3.39 µM) | 28.9% | 86.4 µg/mL (≈ 188 µM) | 55.4
O=C(c1ccccn1)N1CCN(c2nc3ccccc3c3ccccc23)CC1 | 3.13 µg/mL (≈ 8.5 µM) | 42.2% | 59.3 µg/mL (≈ 161 µM) | 19
O=C(c1ccc(Cl)cc1)N1CCN(c2nc3ccccc3c3ccccc23)CC1 | 12.5 µg/mL (≈ 31.1 µM) | 26.5% | 94.3 µg/mL (≈ 235 µM) | 7.54
O=S(=O)(c1ccc(Cl)cc1)N1CCN(c2nc3ccccc3c3ccccc23)CC1 | 3.13 µg/mL (≈ 7.15 µM) | 20.9% | 120 µg/mL (≈ 273 µM) | 38.3
O=C(Cc1c[nH]c2ccccc12)N1CCN(c2nc3ccccc3c3ccccc23)CC1 | 25 µg/mL (≈ 59.5 µM) |  |  | 
O=C(c1cccc([N+](=O)[O-])c1)N1CCN(c2nc3ccccc3c3ccccc23)CC1 | 3.13 µg/mL (≈ 7.59 µM) | 34.6% | 72.2 µg/mL (≈ 175 µM) | 23.1
O=C(c1ccncc1)N1CCN(c2nc3ccccc3c3ccccc23)CC1 | 1.56 µg/mL (≈ 4.23 µM) | 27.9% | 89.6 µg/mL (≈ 243 µM) | 57.4
Cc1ccc(S(=O)(=O)N2CCN(c3nc4ccccc4c4ccccc34)CC2)cc1 | > 50 µg/mL |  |  | 
O=C(c1cccs1)N1CCN(c2nc3ccccc3c3ccccc23)CC1 | 50 µg/mL (≈ 134 µM) |  |  | 
N#CCC(=O)N1CCN(c2nc3ccccc3c3ccccc23)CC1 | 25 µg/mL (≈ 75.7 µM) |  |  | 
CC(=O)c1ccc(S(=O)(=O)N2CCN(c3nc4ccccc4c4ccccc34)CC2)cc1 | 25 µg/mL (≈ 56.1 µM) |  |  | 
O=C(CCCc1c[nH]c2ccccc12)N1CCN(c2nc3ccccc3c3ccccc23)CC1 | 1.56 µg/mL (≈ 3.48 µM) | 34.1% | 73.3 µg/mL (≈ 163 µM) | 47
Nc1ccccc1C(=O)N1CCN(c2nc3ccccc3c3ccccc23)CC1 | > 50 µg/mL |  |  | 
Cc1cc(C)c(S(=O)(=O)N2CCN(c3nc4ccccc4c4ccccc34)CC2)c(C)c1 | 12.5 µg/mL (≈ 28.1 µM) | 26.5% | 94.3 µg/mL (≈ 212 µM) | 7.54
NNC(=O)c1ccncc1 [ISONIAZID] | 0.1 µg/mL (≈ 0.729 µM) |  |  | 
NC(=O)c1cnccn1 [PYRAZINAMIDE] | 6.25 µg/mL (≈ 50.8 µM) |  |  | 
CO[C@H]1/C=C/O[C@@]2(C)Oc3c(C)c(O)c4c(O)c(c(/C=N/N5CCN(C)CC5)c(O)c4c3C2=O)NC(=O)/C(C)=C\C=C\[C@H](C)[C@H](O)[C@@H](C)[C@@H](O)[C@@H](C)[C@H](OC(C)=O)[C@@H]1C [RIFAMPIN] | 0.2 µg/mL (≈ 0.243 µM) |  |  | 
